Results as given in ChEMBL document CHEMBL1240480, “Design, synthesis and biological evaluation of L-dopa amide derivatives as potential prodrugs for the treatment of Parkinson's disease” (Eur J Med Chem, 2010).
Each block holds one compound with its values, some of them ahead of it.

What was measured:
Rattus norvegicus [1] = assay: AUC (0 to 4 hrs) in Wistar rat at 23.9 mg/kg, po assessed as L-dopa level; format: ADME, organism-based, Plasma; set-up: time < 4 hr, dose 23.9 mg/kg, route oral; settings: in vivo
Method in brief: (§1)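 Naïve male Wistar rats (250–500 g), fasted overnight, dosed with compound in 0.9% saline together with benserazide (10 mg/kg), at a dose molar-equivalent to 12.5 mg/kg L-dopa. Heparinised tail-vein blood was sampled at intervals and the plasma stored at −80 °C. L-dopa was extracted with 20% TFA/10 mM metabisulphite plus warfarin internal standard and quantified by LC-MS/MS (positive ESI) against plasma standard curves.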

Rattus norvegicus [2] = assay: Antiparkinsonian activity in 6-hydroxydopamine lesioned Wistar rat assessed as area under curve measured as number of rotation per 10 mins at 23.89 mg/kg, po; format: functional
Method in brief: (§2)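 Male Wistar rats were given desipramine (25 mg/kg ip) and then a unilateral 6-OHDA injection (8 µg free base) into the left medial forebrain bundle. Lesions were confirmed ≥2 weeks later by apomorphine (0.5 mg/kg sc), accepting rats with >6 turns/min. Rats (n=4–8) received benserazide 10 mg/kg and 30 min basal recording, then drug at 63.4 µmol/kg ip or po in saline. Contraversive rotations were counted per 10 min over 240 min. AUC was calculated and expressed as % of the L-dopa effect.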

Rattus norvegicus [3] = assay: Antiparkinsonian activity in 6-hydroxydopamine lesioned Wistar rat assessed as number of rotation per 10 mins at 23.89 mg/kg, po; format: functional
Rattus norvegicus [4] = assay: Antiparkinsonian activity in 6-hydroxydopamine lesioned Wistar rat assessed as duration of rotation per 10 mins at 23.89 mg/kg, po; format: functional
Method in brief: (§3)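 The 6-OHDA-lesioned male Wistar rats were apomorphine-screened (>6 turns/min) and given benserazide 10 mg/kg, then a saline-vehicle dose of 63.4 µmol/kg ip or po (n=4–8). Rotations were counted per 10 min for 4 h. Duration of activity was the time turning >10 turns per 10 min, expressed as % of the L-dopa effect.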

Rattus norvegicus [5] = assay: Cmax in Wistar rat at 23.9 mg/kg, po assessed as L-dopa level; format: ADME, organism-based; set-up: dose 23.9 mg/kg, route oral; settings: in vivo
Method in brief: (§4)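 Naïve male Wistar rats (250–500 g), fasted overnight, dosed orally in 0.9% saline with benserazide (10 mg/kg) at dose equivalent to 12.5 mg/kg L-dopa. Heparinised tail-vein blood at various times; plasma extracted with 20% TFA in 10 mM metabisulphite with warfarin internal standard; L-dopa quantified by LC-MS/MS (positive ESI) against plasma standard curve 0.39–50 µM.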

Rattus norvegicus [6] = assay: Antiparkinsonian activity in 6-hydroxydopamine lesioned Wistar rat assessed as number of rotation per 10 mins at 21.35 mg/kg, po; format: functional
Rattus norvegicus [7] = assay: Antiparkinsonian activity in 6-hydroxydopamine lesioned Wistar rat assessed as area under curve measured as number of rotation per 10 mins at 21.35 mg/kg, po; format: functional; method in brief: as §2
Rattus norvegicus [8] = assay: Antiparkinsonian activity in 6-hydroxydopamine lesioned Wistar rat assessed as area under curve measured as number of rotation per 10 mins at 21.35 mg/kg, ip; format: functional; settings: route intraperitoneal; method in brief: as §2
Rattus norvegicus [9] = assay: Antiparkinsonian activity in 6-hydroxydopamine lesioned Wistar rat assessed as duration of rotation per 10 mins at 21.35 mg/kg, po; format: functional; method in brief: as §3
Rattus norvegicus [10] = assay: Antiparkinsonian activity in 6-hydroxydopamine lesioned Wistar rat assessed as number of rotation per 10 mins at 21.35 mg/kg, ip; format: functional; settings: route intraperitoneal
Rattus norvegicus [11] = assay: Antiparkinsonian activity in 6-hydroxydopamine lesioned Wistar rat assessed as duration of rotation per 10 mins at 21.35 mg/kg, ip; format: functional; settings: route intraperitoneal; method in brief: as §3
Rattus norvegicus [12] = assay: AUC (0 to 4 hrs) in Wistar rat at 42.5 mg/kg, po assessed as L-dopa level; format: ADME, organism-based, Plasma; set-up: time < 4 hr, dose 42.5 mg/kg, route oral; settings: in vivo; method in brief: as §1
Rattus norvegicus [13] = assay: Apparent half life in Wistar rat at 42.5 mg/kg, po assessed as L-dopa level; format: ADME, organism-based; set-up: dose 42.5 mg/kg, route oral; settings: in vivo; method in brief: as §4
Rattus norvegicus [14] = assay: Cmax in Wistar rat at 42.5 mg/kg, po assessed as L-dopa level; format: ADME, organism-based; set-up: dose 42.5 mg/kg, route oral; settings: in vivo; method in brief: as §4
Rattus norvegicus [15] = assay: Apparent half life in Wistar rat at 25.4 mg/kg, po assessed as L-dopa level; format: ADME, organism-based; set-up: dose 25.4 mg/kg, route oral; settings: in vivo; method in brief: as §4
Rattus norvegicus [16] = assay: AUC (0 to 4 hrs) in Wistar rat at 25.4 mg/kg, po assessed as L-dopa level; format: ADME, organism-based, Plasma; set-up: time < 4 hr, dose 25.4 mg/kg, route oral; settings: in vivo; method in brief: as §1
Rattus norvegicus [17] = assay: Cmax in Wistar rat at 25.4 mg/kg, po assessed as L-dopa level; format: ADME, organism-based; set-up: dose 25.4 mg/kg, route oral; settings: in vivo; method in brief: as §4
Rattus norvegicus [18] = assay: Antiparkinsonian activity in 6-hydroxydopamine lesioned Wistar rat assessed as area under curve measured as number of rotation per 10 mins at 21.86 mg/kg, po; format: functional; method in brief: as §2
Rattus norvegicus [19] = assay: Antiparkinsonian activity in 6-hydroxydopamine lesioned Wistar rat assessed as duration of rotation per 10 mins at 21.86 mg/kg, po; format: functional; method in brief: as §3
Rattus norvegicus [20] = assay: Antiparkinsonian activity in 6-hydroxydopamine lesioned Wistar rat assessed as number of rotation per 10 mins at 21.86 mg/kg, po; format: functional
Rattus norvegicus [21] = assay: Antiparkinsonian activity in 6-hydroxydopamine lesioned Wistar rat assessed as duration of rotation per 10 mins at 16.53 mg/kg, ip; format: functional; settings: route intraperitoneal; method in brief: as §3
Rattus norvegicus [22] = assay: Antiparkinsonian activity in 6-hydroxydopamine lesioned Wistar rat assessed as number of rotation per 10 mins at 16.53 mg/kg, ip; format: functional; settings: route intraperitoneal
Method in brief: (§5)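 Rotometer assay in unilaterally 6-OHDA-lesioned male Wistar rats (apomorphine-confirmed, >6 turns/min). Benserazide 10 mg/kg was given, followed by compound at 63.4 µmol/kg ip or po in saline (n=4–8 per treatment). Rotations were recorded per 10 min for 240 min. Peak (maximum) rotations per 10 min were taken and expressed relative to L-dopa.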

Rattus norvegicus [23] = assay: Antiparkinsonian activity in 6-hydroxydopamine lesioned Wistar rat assessed as area under curve measured as number of rotation per 10 mins at 16.53 mg/kg, ip; format: functional; settings: route intraperitoneal; method in brief: as §2
Rattus norvegicus [24] = assay: Antiparkinsonian activity in 6-hydroxydopamine lesioned Wistar rat assessed as number of rotation per 10 mins at 16.53 mg/kg, po; format: functional; method in brief: as §5
Rattus norvegicus [25] = assay: Antiparkinsonian activity in 6-hydroxydopamine lesioned Wistar rat assessed as duration of rotation per 10 mins at 16.53 mg/kg, po; format: functional; method in brief: as §3
Rattus norvegicus [26] = assay: Antiparkinsonian activity in 6-hydroxydopamine lesioned Wistar rat assessed as area under curve measured as number of rotation per 10 mins at 16.53 mg/kg, po; format: functional; method in brief: as §2

SMILES: Cl.N[C@@H](Cc1ccc(O)c(O)c1)C(=O)NCCc1ccccc1
Activity (Rattus norvegicus [6]): 17
Activity (Rattus norvegicus [7]): 94
Activity (Rattus norvegicus [8]): 825
Time (Rattus norvegicus [9]): 30 min
Activity (Rattus norvegicus [10]): 124
Time (Rattus norvegicus [11]): 124 min

SMILES: CC(C)(C)C(=O)Oc1ccc(C[C@H](N)C(N)=O)cc1OC(=O)C(C)(C)C.Cl
AUC (Rattus norvegicus [12]): 44 µg·min/mL
t1/2 (Rattus norvegicus [13]): 0.85 h
Cmax (Rattus norvegicus [14]): 415 ng/mL

SMILES: CCNC(=O)[C@@H](N)Cc1ccc(OC(C)=O)c(OC(C)=O)c1.Cl
Activity (Rattus norvegicus [18]): 20
Time (Rattus norvegicus [19]): 3 min
Activity (Rattus norvegicus [20]): 6

SMILES: CCNC(=O)[C@@H](N)Cc1ccc(O)c(O)c1.Cl
Time (Rattus norvegicus [21]): 18 min
Activity (Rattus norvegicus [22]): 40
Activity (Rattus norvegicus [23]): 117
Activity (Rattus norvegicus [24]): 39
Time (Rattus norvegicus [25]): 39 min
Activity (Rattus norvegicus [26]): 324

The next lines start with results.

AUC (Rattus norvegicus [1]): 95 µg·min/mL
Cmax (Rattus norvegicus [5]): 690 ng/mL
SMILES: CCOC(=O)Oc1ccc(C[C@H](N)C(N)=O)cc1OC(=O)OCC.Cl
Activity (Rattus norvegicus [2]): 579
Activity (Rattus norvegicus [3]): 90
Time (Rattus norvegicus [4]): 153 min

t1/2 (Rattus norvegicus [15]): 1.3 h
AUC (Rattus norvegicus [16]): 98 µg·min/mL
Cmax (Rattus norvegicus [17]): 860 ng/mL
SMILES: CC(C)CC(=O)Oc1ccc(C[C@H](N)C(N)=O)cc1OC(=O)CC(C)C.Cl
